Source: ChEMBL document CHEMBL1140054, “Phosphate prodrugs derived from N-acetylglucosamine have enhanced chondroprotective activity in explant cultures and represent a new lead in antiosteoarthritis drug discovery” (J Med Chem, 2008)

Assays:
[1] = Chondroprotective activity in bovine articular cartilage explant cultures assessed as reduction in IL1-induced glycosaminoglycan release at 0.1 mM after 96 hrs relative to control; assay type: functional, Bos taurus; set-up: scale not given: the % may be the effect or the level left
Outline: (§1)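 Full-depth articular cartilage explants (50-100 mg) from mature bovine metacarpophalangeal joints; equilibrated 48 h in DMEM with 10% FCS, gentamicin, 1% HEPES, then washed in serum-free medium. Cultured in triplicate in serum-free DMEM with or without compound (10-0.1 mM); 10 ng/mL recombinant human IL-1 added to half the wells. After 96 h, media sulfated GAG measured by DMMB dye binding (A525) against shark chondroitin sulfate C standard.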

[2] = Cytotoxicity against bovine chondrocytes at 0.1 mM after 96 hrs by MTT cell viability assay; assay type: cell-based, Bos taurus; conditions: cattle, 100 µM
Outline: (§2)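 Chondrocytes isolated from mature bovine (>18 months) metacarpophalangeal cartilage by 1 h 0.1% pronase then overnight 0.04% collagenase digestion at 37 °C. Cultured 96 h in serum-free DMEM with gentamicin and 1% HEPES, with or without compound (10-0.1 mM). MTT at final 1 mg/mL for 3 h; formazan dissolved in DMSO and OD read. Viability given as % of untreated cells; n experiments from different cows, in triplicate.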

[3] = Chondroprotective activity in bovine articular cartilage explant cultures assessed as reduction in IL1-induced glycosaminoglycan release at 0.1 mM after 96 hrs; assay type: functional, Bos taurus; outline: as §1
[4] = Chondroprotective activity in bovine articular cartilage explant cultures assessed as reduction in IL1-induced glycosaminoglycan release at 1 mM after 96 hrs; assay type: functional, Bos taurus; outline: as §1
[5] = Cytotoxicity against bovine chondrocytes at 1 mM after 96 hrs by MTT cell viability assay; assay type: cell-based, Bos taurus; conditions: cattle, 1000 µM; outline: as §2
[6] = Cytotoxicity against bovine chondrocytes at 10 mM after 96 hrs by MTT cell viability assay; assay type: cell-based, Bos taurus; conditions: cattle, 10000 µM; outline: as §2
[7] = Chondroprotective activity in bovine articular cartilage explant cultures assessed as reduction in IL1-induced glycosaminoglycan release at 10 mM after 96 hrs relative to control; assay type: functional, Bos taurus; set-up: scale not given: the % may be the effect or the level left; outline: as §1
[8] = Chondroprotective activity in bovine articular cartilage explant cultures assessed as reduction in IL1-induced glycosaminoglycan release at 10 mM after 96 hrs; assay type: functional, Bos taurus; outline: as §1
[9] = Chondroprotective activity in bovine articular cartilage explant cultures assessed as reduction in IL1-induced glycosaminoglycan release at 1 mM after 96 hrs relative to control; assay type: functional, Bos taurus; set-up: scale not given: the % may be the effect or the level left; outline: as §1

With `CCOC(=O)[C@@H](NP(=O)(OC[C@H]1OC(O)[C@H](NC(C)=O)[C@@H](O)[C@@H]1O)Oc1ccc(OC)cc1)C(C)C` (some centres not stated) the Activity [1] was -21.1%, the Activity [2] was 94% and the “fold change (FC)” value [3] was 4.4.
In the case of `COc1ccc(OP(=O)(OC[C@H]2OC(O)[C@H](NC(C)=O)[C@@H](O)[C@@H]2O)N2CCC[C@H]2C(=O)OCc2ccccc2)cc1` (some centres not stated), the “fold change (FC)” value [4] is reported as 4.1, the Activity [5] is reported as 85% and the Activity [6] is reported as 63%. The Activity [7] was 65.6%, the Activity [1] was -21.9% and the Activity [2] was 78%. For the same molecule, the “fold change (FC)” value [8] was 0.8, the “fold change (FC)” value [3] was 4 and the Activity [9] was 2.2%.
For `COc1ccc(OP(=O)(NC(C)(C)C(=O)OCc2ccccc2)OC[C@H]2OC(O)[C@H](NC(C)=O)[C@@H](O)[C@@H]2O)cc1` (some centres not stated), the “fold change (FC)” value [4] was 4.2, the Activity [5] was 95% and the Activity [1] was -2.2%. The Activity [2] was 99%, the “fold change (FC)” value [3] was 3.4 and the Activity [9] was -0.3%.
In the case of `COc1ccc(OP(=O)(N[C@@H](Cc2ccccc2)C(=O)OCc2ccccc2)OC[C@H]2OC(O)[C@H](NC(C)=O)[C@@H](O)[C@@H]2O)cc1` (some centres not stated), the Activity [6] is reported as 49%, the Activity [7] is reported as 2.3% and the “fold change (FC)” value [8] is reported as 2.1.
In the case of `COc1ccc(OP(=O)(N[C@@H](CC(C)C)C(=O)OCc2ccccc2)OC[C@H]2OC(O)[C@H](NC(C)=O)[C@@H](O)[C@@H]2O)cc1` (some centres not stated), the “fold change (FC)” value [4] is reported as 2.6, the Activity [5] is reported as 20% and the Activity [6] is reported as 39%. For the same molecule, the Activity [7] was 64%, the Activity [1] was 12.2% and the Activity [2] was 87%. The “fold change (FC)” value [8] was 0.9, the “fold change (FC)” value [3] was 4.1 and the Activity [9] was 44.7%.
With `COc1ccc(OP(=O)(N[C@H](C(=O)OCc2ccccc2)C(C)C)OC[C@H]2OC(O)[C@H](NC(C)=O)[C@@H](O)[C@@H]2O)cc1` (some centres not stated) the “fold change (FC)” value [4] was 0.9, the Activity [5] was 100% and the Activity [6] was 40%. The Activity [7] was 85.3%, the Activity [1] was 2.5% and the Activity [2] was 104%. For the same molecule, the “fold change (FC)” value [8] was 0.5, the “fold change (FC)” value [3] was 4 and the Activity [9] was 77.6%.
With `COc1ccc(OP(=O)(N[C@@H](CCSC)C(=O)OCc2ccccc2)OC[C@H]2OC(O)[C@H](NC(C)=O)[C@@H](O)[C@@H]2O)cc1` (some centres not stated) the “fold change (FC)” value [4] was 1.6, the Activity [5] was 49% and the Activity [1] was 18%. The Activity [2] was 103%, the “fold change (FC)” value [3] was 3.8 and the Activity [9] was 62.2%.
In the case of `CC[C@H](C)[C@H](NP(=O)(OC[C@H]1OC(O)[C@H](NC(C)=O)[C@@H](O)[C@@H]1O)Oc1ccc(OC)cc1)C(=O)OCc1ccccc1` (some centres not stated), the “fold change (FC)” value [4] is reported as 1.2, the Activity [5] is reported as 118% and the Activity [6] is reported as 56%. It also gave an Activity [7] of 74.6%, an Activity [1] of 5.2% and an Activity [2] of 110%. The “fold change (FC)” value [8] was 0.5, the “fold change (FC)” value [3] was 3.9 and the Activity [9] was 70.8%.
For `CCCCOC(=O)[C@@H]1CCCN1P(=O)(OC[C@H]1OC(O)[C@H](NC(C)=O)[C@@H](O)[C@@H]1O)Oc1ccc(OC)cc1` (some centres not stated), the Activity [1] was -17.5%, the Activity [2] was 98% and the “fold change (FC)” value [3] was 4.1.
For `COc1ccc(OP(=O)(N[C@H](C)C(=O)OCc2ccccc2)OC[C@H]2OC(O)[C@H](NC(C)=O)[C@@H](O)[C@@H]2O)cc1` (some centres not stated), the “fold change (FC)” value [4] was 2.8, the Activity [5] was 66% and the Activity [1] was 24.3%. For the same molecule, the Activity [2] was 96%, the “fold change (FC)” value [3] was 3.4 and the Activity [9] was 31%.
For `COc1ccc(OP(=O)(NCC(=O)OCc2ccccc2)OC[C@H]2OC(O)[C@H](NC(C)=O)[C@@H](O)[C@@H]2O)cc1` (some centres not stated), the “fold change (FC)” value [4] was 1.2, the Activity [5] was 100% and the Activity [1] was -12.2%. The Activity [2] was 99%, the “fold change (FC)” value [3] was 4.2 and the Activity [9] was 73.6%.
`COC(=O)[C@H](C)NP(=O)(OC[C@H]1OC(O)[C@H](NC(C)=O)[C@@H](O)[C@@H]1O)Oc1ccc(OC)cc1` (some centres not stated) showed an Activity [5] of 37%, an Activity [1] of 15.8% and an Activity [2] of 97%. For the same molecule, the “fold change (FC)” value [3] was 3.9.
`COc1ccc(OP(=O)(N[C@H](C(=O)OC2CCCCC2)C(C)C)OC[C@H]2OC(O)[C@H](NC(C)=O)[C@@H](O)[C@@H]2O)cc1` (some centres not stated) gave an Activity [5] of 30%, an Activity [1] of -6.3% and an Activity [2] of 92%. The “fold change (FC)” value [3] was 4.8.
For `COc1ccc(OP(=O)(N[C@H](C(=O)OC(C)C)C(C)C)OC[C@H]2OC(O)[C@H](NC(C)=O)[C@@H](O)[C@@H]2O)cc1` (some centres not stated), the “fold change (FC)” value [4] was 3.6, the Activity [5] was 56% and the Activity [1] was 14%. The Activity [2] was 93%, the “fold change (FC)” value [3] was 3.2 and the Activity [9] was 12.1%.
`CCOC(=O)CN(C)P(=O)(OC[C@H]1OC(O)[C@H](NC(C)=O)[C@@H](O)[C@@H]1O)Oc1ccc(OC)cc1` (some centres not stated) showed an Activity [5] of 100%, an Activity [1] of -16.3% and an Activity [2] of 100%. For the same molecule, the “fold change (FC)” value [3] was 5.4.
In the case of `N[C@H]1C(O)O[C@H](CO)[C@@H](O)[C@@H]1O` (some centres not stated) [GLUCOSAMINE], the “fold change (FC)” value [4] is reported as 4.7, the Activity [5] is reported as 88% and the Activity [6] is reported as 56%. For the same molecule, the Activity [7] was 19%, the Activity [1] was 0.8% and the Activity [2] was 106%. For the same molecule, the “fold change (FC)” value [8] was 2, the “fold change (FC)” value [3] was 5.1 and the Activity [9] was 3.4%.
Work on `CCOC(=O)CNP(=O)(OC[C@H]1OC(O)[C@H](NC(C)=O)[C@@H](O)[C@@H]1O)Oc1ccc(OC)cc1` (some centres not stated) yielded an Activity [5] of 37%, an Activity [1] of -19.3% and an Activity [2] of 78%. The “fold change (FC)” value [3] was 3.6.
With `CCOC(=O)[C@H](C)NP(=O)(OC[C@H]1OC(O)[C@H](NC(C)=O)[C@@H](O)[C@@H]1O)Oc1ccc(OC)cc1` (some centres not stated) the Activity [5] was 76%, the Activity [1] was -1.9% and the Activity [2] was 89%. For the same molecule, the “fold change (FC)” value [3] was 4.4.
In the case of `CC(=O)N[C@@H]1[C@@H](O)[C@H](O)[C@@H](CO)O[C@H]1O` [N-ACETYLGLUCOSAMINE], the “fold change (FC)” value [4] is reported as 4.5, the Activity [5] is reported as 70% and the Activity [6] is reported as 61%. For the same molecule, the Activity [7] was 9.3%, the Activity [1] was 5.4% and the Activity [2] was 107%. For the same molecule, the “fold change (FC)” value [8] was 2.9, the “fold change (FC)” value [3] was 4.3 and the Activity [9] was -1%.
For `COc1ccc(OP(=O)(N[C@@H](C)C(=O)OCc2ccccc2)OC[C@H]2OC(O)[C@H](NC(C)=O)[C@@H](O)[C@@H]2O)cc1` (some centres not stated), the “fold change (FC)” value [4] was 4.2, the Activity [5] was 81% and the Activity [6] was 85%. It also gave an Activity [7] of 24.2%, an Activity [1] of -2.2% and an Activity [2] of 104%. The “fold change (FC)” value [8] was 2, the “fold change (FC)” value [3] was 4.6 and the Activity [9] was 5.6%.
